≈ marks a conversion by molar mass, not a printed value.
Test system: Mus musculus
Assay: In vivo antitumor activity (9.81 mg/kg) is the measure of tumor growth inhibition of human tumor xenograft DLD-1 (colon) implanted sc in mice.
Assay type: functional, organism-based
Conditions: not given
Summary of the method: (§1)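 Tumor fragments (2–3 mm3) implanted sc into female BALB/cA Jcl-nu mice on day 0. A single iv dose was given once tumor volume reached about 100 mm3. Read-out is percentage of maximum tumor growth inhibition versus the untreated group.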

With CISPLATIN the TGI was 25%.

Test system: P338
Assay: In vitro concentration required to inhibit the growth of […] murine leukemia cells by 50%
Assay type: functional, cell-based
Conditions: Mus musculus

Compared with `COC(=O)c1[nH]c2c(c1C(=O)OC)[C@@]13C[C@@H]1CN(C(=O)c1cc4cc(NC(=O)c5cc6ccccc6o5)ccc4[nH]1)C3=CC2=O` (racemic), `COC(=O)c1[nH]c2c(c1C(=O)OC)[C@@]13C[C@@H]1CN(C(=O)c1cc4cc(NC(=O)c5cc6ccccc6[nH]5)ccc4[nH]1)C3=CC2=O` (racemic) is 2.1-fold lower in IC50: 0.66 ng/mL (≈ 1.09 nM) for the first, 0.31 ng/mL (≈ 0.514 nM) for the second.

`COC(=O)c1c(C(F)(F)F)[nH]c2c1[C@@]13C[C@@H]1CN(C(=O)c1cc4cc(OC)c(OC)c(OC)c4[nH]1)C3=CC2=O` (racemic) and `COC(=O)c1c(C)[nH]c2c1[C@@]13C[C@@H]1CN(C(=O)c1cc4cc(OC)c(OC)c(OC)c4[nH]1)C3=CC2=O` (racemic) are within 1.5-fold of each other in IC50: 0.24 ng/mL (≈ 0.44 nM) for the first, 0.34 ng/mL (≈ 0.692 nM) for the second.

Compared with `COC(=O)c1c(C(F)(F)F)[nH]c2c1[C@@]13C[C@@H]1CN(C(=O)c1cc4cc(OC)ccc4[nH]1)C3=CC2=O` (racemic), `COC(=O)c1c(C(F)(F)F)[nH]c2c1[C@@]13C[C@@H]1CN(C(=O)c1cc4cc(NC(=O)c5cc6ccccc6o5)ccc4[nH]1)C3=CC2=O` (racemic) is 2.3-fold higher in IC50: 0.23 ng/mL (≈ 0.474 nM) for the first, 0.53 ng/mL (≈ 0.862 nM) for the second.

For `COC(=O)c1c(C(F)(F)F)[nH]c2c1[C@@]13C[C@@H]1CN(C(=O)c1cc4cc(NC(=O)c5cc6ccccc6[nH]5)ccc4[nH]1)C3=CC2=O` (racemic), the IC50 was 0.86 ng/mL (≈ 1.4 nM).

Test system: Mus musculus
Assay: In vivo antitumor activity (0.5 mg/Kg) is the measure of tumor growth inhibition of colon 26 murine […] cells.
Assay type: functional
Conditions: not given
Summary of the method: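 Colon 26 cells (10^6/mouse) inoculated sc into male CDF1 mice on day 0; drug given iv on day 7. Read-out is percentage tumor growth inhibition versus the untreated group.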

`COC(=O)c1c(C(F)(F)F)[nH]c2c(O)cc3c(c12)[C@H](CCl)CN3C(=O)c1cc2cc(NC(=O)c3cnc4ccccc4c3)ccc2[nH]1` (racemic) and `COC(=O)c1c(C(F)(F)F)[nH]c2c(O)cc3c(c12)[C@H](CCl)CN3C(=O)c1cc2cc(NC(=O)c3ccc4ccccc4c3)ccc2[nH]1` (racemic) are the same in TGI: 84% for the first, 84% for the second.

Going from `COC(=O)c1c(C(F)(F)F)[nH]c2c(O)cc3c(c12)[C@H](CCl)CN3C(=O)c1cc2cc(NC(=O)c3cc4ccccc4o3)ccc2[nH]1` (racemic) to `COC(=O)c1c(C(F)(F)F)[nH]c2c(O)cc3c(c12)[C@H](CCl)CN3C(=O)c1cc2cc(NC(=O)c3cc4ccc(OC)cc4o3)ccc2[nH]1` (racemic), the TGI rises from 85% to 94%.

Going from `COC(=O)c1c(C(F)(F)F)[nH]c2c(O)cc3c(c12)[C@H](CCl)CN3C(=O)c1cc2cc(OC)c(OC)c(OC)c2o1` (racemic) to `COC(=O)c1c(C(F)(F)F)[nH]c2c(O)cc3c(c12)[C@H](CCl)CN3C(=O)c1cc2cc(NC(=O)c3cc4c(OC)c(OC)c(OC)cc4[nH]3)ccc2[nH]1`, the TGI rises from 75% to 95%.

Going from `COC(=O)c1c(C(F)(F)F)[nH]c2c(O)cc3c(c12)[C@H](CCl)CN3C(=O)c1cc2cc(NC(=O)c3cc4cc(OC)ccc4o3)ccc2[nH]1` (racemic) to `COC(=O)c1c(C(F)(F)F)[nH]c2c(O)cc3c(c12)[C@H](CCl)CN3C(=O)c1cc2cc(NC(=O)c3cc4cccc(OC)c4o3)ccc2[nH]1` (racemic), the TGI rises from 94% to 96%.

Test system: Mus musculus
Assay: In vivo antitumor activity (0.25 mg/Kg) is the measure of increase in life span of mice bearing P388 murine leukemia cells; 2/2 cured mice (>60-day survivors)
Assay type: functional, organism-based
Conditions: not given

With `COC(=O)c1c(C(F)(F)F)[nH]c2c1[C@@]13C[C@@H]1CN(C(=O)c1cc4cc(NC(=O)c5cc6ccccc6[nH]5)ccc4[nH]1)C3=CC2=O` (racemic) the ILS was 2/2 cured mice (>60-day survivors).

Test system: Mus musculus
Assay: In vivo antitumor activity (9.81 mg/kg) is the measure of tumor growth inhibition of human tumor xenograft WiDr (colon) implanted sc in mice.
Assay type: functional, organism-based
Conditions: not given
Summary of the method: as §1

CISPLATIN showed a TGI of 44%.

Test system: Mus musculus
Assay: In vivo antitumor activity (9.81 mg/kg) is the measure of tumor growth inhibition of human tumor xenograft NUGC-3 (stomach) implanted sc in mice.
Assay type: functional, organism-based
Conditions: not given
Summary of the method: as §1

For CISPLATIN, the TGI was 87%.

Test system: Mus musculus
Assay: In vivo antitumor activity (9.81 mg/kg) is the measure of tumor growth inhibition of human tumor xenograft HCT116 (colon) implanted sc in mice.
Assay type: functional, organism-based
Conditions: not given
Summary of the method: as §1

With CISPLATIN the TGI was 34%.

Test system: HeLa
Assay: Concentration required to inhibit the growth of HeLaS3 human uterine cervix carcinoma cells by 50%
Assay type: functional, cell-based
Conditions: not given

Compared with `COC(=O)c1c(C(F)(F)F)[nH]c2c(O)cc3c(c12)[C@H](CCl)CN3C(=O)c1cc2cc(NC(=O)c3cnc4ccccc4c3)ccc2[nH]1` (racemic), `COC(=O)c1c(C(F)(F)F)[nH]c2c(O)cc3c(c12)[C@H](CCl)CN3C(=O)c1cc2cc(NC(=O)c3ccc4ccccc4c3)ccc2[nH]1` (racemic) is 6.8-fold lower in IC50: 1.5 ng/mL (≈ 2.27 nM) for the first, 0.22 ng/mL (≈ 0.333 nM) for the second.

First: COC(=O)c1c(C(F)(F)F)[nH]c2c(O)cc3c(c12)[C@H](CCl)CN3C(=O)c1cc2cc(NC(=O)c3cc4ccccc4o3)ccc2[nH]1 (racemic)
Second: COC(=O)c1c(C(F)(F)F)[nH]c2c(O)cc3c(c12)[C@H](CCl)CN3C(=O)c1cc2cc(NC(=O)c3cc4ccc(OC)cc4o3)ccc2[nH]1 (racemic)
The IC50 of the first is 4.4-fold higher: 0.53 ng/mL (≈ 0.814 nM) for the first, 0.12 ng/mL (≈ 0.176 nM) for the second.

Going from `COC(=O)c1c(C(F)(F)F)[nH]c2c(O)cc3c(c12)[C@H](CCl)CN3C(=O)c1cc2cc(OC)c(OC)c(OC)c2o1` (racemic) to `COC(=O)c1c(C(F)(F)F)[nH]c2c(O)cc3c(c12)[C@H](CCl)CN3C(=O)c1cc2cc(NC(=O)c3cc4c(OC)c(OC)c(OC)cc4[nH]3)ccc2[nH]1`, the IC50 rises from 0.12 ng/mL (≈ 0.206 nM) to 0.94 ng/mL (≈ 1.27 nM) (7.8-fold).

Compared with `COC(=O)c1c(C(F)(F)F)[nH]c2c(O)cc3c(c12)[C@H](CCl)CN3C(=O)c1cc2cc(NC(=O)c3cc4cc(OC)ccc4o3)ccc2[nH]1` (racemic), `COC(=O)c1c(C(F)(F)F)[nH]c2c(O)cc3c(c12)[C@H](CCl)CN3C(=O)c1cc2cc(NC(=O)c3cc4cccc(OC)c4o3)ccc2[nH]1` (racemic) is 8-fold higher in IC50: 0.064 ng/mL (≈ 0.094 nM) for the first, 0.51 ng/mL (≈ 0.749 nM) for the second.
